Data from ChEMBL document CHEMBL1156948, “Statistical molecular design of a focused salicylidene acylhydrazide library and multivariate QSAR of inhibition of type III secretion in the Gram-negative bacterium Yersinia” (Bioorg Med Chem, 2010).
≈ marks a conversion by molar mass, not a printed value. Calls of active or inactive are those of the source.

Key:
Chlamydia trachomatis = experiment: Antibacterial activity against Chlamydia trachomatis infected in human HeLa 229 cells after 35 hrs by fluorescence microscopy; format: functional
Procedure, shortened: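 HeLa 229 monolayers infected with C. trachomatis serovar L2, MOI 0.3; compounds diluted in RPMI 1640 with 10% FCS, 2 mM L-glutamine, 8 µg/mL gentamicin (DMSO final 1%) added 1 h post-infection at 50, 25, 12.5, 6.25, 3.13 µM. 35 h at 37 °C, 5% CO2; methanol fixation, immunostaining, fluorescence microscopy at 200×. MIC = lowest concentration with no intracellular inclusions; duplicates, ≥3 occasions.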

[1] = test system: Yersinia pseudotuberculosis YPIII; experiment: Inhibition of T3S in Yersinia pseudotuberculosis YPIII expressing yopE-luxAB at 100 uM after 3 hrs by luciferase reporter gene assay
Procedure, shortened: (§1)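 Strain YPIII pIB102 (yopE-luxAB) grown overnight at room temperature in BHI with 5 mM EGTA and 20 mM MgCl2 (calcium depletion), adjusted to OD600 0.088–0.095. Compound added from DMSO at 1.56–200 µM final (eight concentrations). Shaken 1 h at room temperature, then 2 h at 37 °C. Decanal added and light emission read immediately. Triplicates, repeated at least three times.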

[2] = test system: Yersinia pseudotuberculosis YPIII; experiment: Inhibition of T3S in Yersinia pseudotuberculosis YPIII expressing yopE-luxAB at 3.13 uM after 3 hrs by luciferase reporter gene assay; procedure, shortened: as §1
Escherichia coli [3] = experiment: Antibacterial activity against Escherichia coli DH5[alpha] at 100 uM after 23 hrs by broth dilution assay; format: functional, organism-based
Procedure, shortened: (§2)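 Overnight LB culture of E. coli DH5α grown at 37 °C, diluted to OD600 0.1 in LB with 2.5 mM CaCl2; compound added from DMSO stock to final 50 or 100 µM. Incubated at 37 °C with absorbance at 595 nm followed over 23 h.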

[4] = Cytotoxicity against human HeLa 229 cells assessed as cell viability at 50 uM after 28 hrs using resazurin staining by fluorescence microscopy; format: cell-based; conditions: read-out: Activity
Procedure, shortened: (§3)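 HeLa 229 viability measured at 50 and 25 µM using resazurin added 4 h before read-out; cell-free wells with medium plus compound exclude chemical reduction of resazurin. Scored relative to DMSO control, plus microscopic scoring; non-toxic defined as at least 70% viability versus control. Triplicates, repeated at least three times.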

[5] = test system: Yersinia pseudotuberculosis YPIII; experiment: Inhibition of T3S in Yersinia pseudotuberculosis YPIII expressing yopE-luxAB at 12.5 uM after 3 hrs by luciferase reporter gene assay; procedure, shortened: as §1
Escherichia coli [6] = experiment: Antibacterial activity against Escherichia coli DH5[alpha] at 50 uM after 23 hrs by broth dilution assay; format: functional, organism-based; procedure, shortened: as §2
[7] = test system: Yersinia pseudotuberculosis YPIII; experiment: Inhibition of T3S in Yersinia pseudotuberculosis YPIII expressing yopE-luxAB at 50 uM after 3 hrs by luciferase reporter gene assay; procedure, shortened: as §1
[8] = test system: Yersinia pseudotuberculosis YPIII; experiment: Inhibition of T3S in Yersinia pseudotuberculosis YPIII expressing yopE-luxAB at 25 uM after 3 hrs by luciferase reporter gene assay; procedure, shortened: as §1
[9] = test system: Yersinia pseudotuberculosis YPIII; experiment: Inhibition of T3S in Yersinia pseudotuberculosis YPIII expressing yopE-luxAB at 6.25 uM after 3 hrs by luciferase reporter gene assay; procedure, shortened: as §1
[10] = Cytotoxicity against human HeLa 229 cells assessed as cell viability at 25 uM after 28 hrs using resazurin staining by fluorescence microscopy; format: cell-based; conditions: read-out: Activity; procedure, shortened: as §3
[11] = test system: Yersinia pseudotuberculosis YPIII; experiment: Inhibition of T3S in Yersinia pseudotuberculosis YPIII expressing yopE-luxAB at 200 uM after 3 hrs by luciferase reporter gene assay; procedure, shortened: as §1
[12] = test system: Yersinia pseudotuberculosis; experiment: Antibacterial activity against Yersinia pseudotuberculosis expressing pIB102 at 100 uM after 23 hrs by broth dilution assay; format: functional, organism-based
Procedure, shortened: (§4)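 Wild-type pIB102 grown overnight in LB at room temperature, diluted to OD600 = 0.1 in LB with 2.5 mM CaCl2. Compound added from DMSO stock to final 50 and 100 µM. Incubated at 37 °C with absorbance at 595 nm read over 23 h.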

[13] = test system: Yersinia pseudotuberculosis; experiment: Antibacterial activity against Yersinia pseudotuberculosis expressing pIB102 at 50 uM after 23 hrs by broth dilution assay; format: functional, organism-based; procedure, shortened: as §4
[14] = test system: Yersinia pseudotuberculosis YPIII; experiment: Inhibition of T3S in Yersinia pseudotuberculosis YPIII expressing yopE-luxAB at 1.56 uM after 3 hrs by luciferase reporter gene assay; procedure, shortened: as §1
[15] = molecular target: Tyrosine-protein phosphatase YopH (Yersinia pseudotuberculosis serotype I (strain IP32953)) (UniProt P08538); experiment: Inhibition of YopH in Yersinia pseudotuberculosis YPIII expressing yopE-luxAB treated 3 hrs before substrate addition measured after 15 mins by microplate reader
Procedure, shortened: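 Same calcium-depleted YPIII pIB102 cultures and compound exposure (1 h room temperature, then 2 h 37 °C). An aliquot of the bacterial suspension was mixed with 25 mM p-nitrophenyl phosphate, 40 mM MES pH 5.0, 1.6 mM DTT. Incubated 15 min at 37 °C, quenched with 1 M NaOH, absorbance read at 405 nm. Triplicates, repeated at least three times.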

[16] = test system: Yersinia pseudotuberculosis; experiment: Antibacterial activity against Yersinia pseudotuberculosis expressing pIB102 infected in mouse J774 cells assessed as inhibition of bacteria-induced cell death at 50 uM after 14 hrs using calcein AM staining by fluorescence microscopy; format: functional, organism-based
Procedure, shortened: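 J774A macrophages (4 × 10^4 cells/well) grown 24 h in DMEM/10% FCS/gentamicin. Wild-type pIB102 grown in LB plus kanamycin overnight at room temperature, diluted 1/10 in DMEM, shaken 1 h at room temperature then 2 h at 37 °C. Added at OD600 = 0.002 with compound (25, 50, 100 µM final; DMSO <0.5%). Incubated 14 h, 37 °C, 5% CO2. CalceinAM 40 min, fluorescence 485/535 nm; uninfected cells = 100% viability.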

J774 = experiment: Cytotoxicity against mouse J774 cells at 25 to 100 uM after 14 hrs using calcein AM staining by fluorescence microscopy; format: cell-based; conditions: j774, 14 h
Procedure, shortened: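 J774A macrophages (4×10⁴/well, DMEM with 10% FCS, gentamicin 3 µg/mL, 24 h at 37 °C, 5% CO2) washed with PBS, then given fresh DMEM with compound plus bacteria (OD600 0.002), final 25, 50, 100 µM, DMSO below 0.5%. ETEC grown overnight in LB at 37 °C, diluted and grown 3 h. 14 h at 37 °C, 5% CO2; CalceinAM 40 min, fluorescence 485/535 nm, confirmed by microscopy; uninfected cells = 100% viability; gentamicin 5 µg/mL rescue control.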

Chain of Tyrosine-protein phosphatase YopH (Yersinia pseudotuberculosis serotype I (strain IP32953)) (P08538 whole entry): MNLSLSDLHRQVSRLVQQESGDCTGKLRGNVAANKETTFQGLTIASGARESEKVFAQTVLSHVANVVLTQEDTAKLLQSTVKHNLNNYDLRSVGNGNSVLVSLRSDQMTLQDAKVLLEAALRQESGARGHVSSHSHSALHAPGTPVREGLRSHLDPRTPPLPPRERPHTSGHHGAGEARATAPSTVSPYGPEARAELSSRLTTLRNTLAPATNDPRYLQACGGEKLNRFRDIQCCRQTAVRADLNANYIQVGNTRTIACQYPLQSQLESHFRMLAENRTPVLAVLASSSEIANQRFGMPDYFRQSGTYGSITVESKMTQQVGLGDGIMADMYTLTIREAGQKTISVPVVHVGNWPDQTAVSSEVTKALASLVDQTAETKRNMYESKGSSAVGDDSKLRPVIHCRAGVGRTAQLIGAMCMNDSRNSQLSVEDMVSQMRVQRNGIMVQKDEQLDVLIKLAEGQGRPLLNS

## O=C(N/N=C/c1cc(Br)ccc1O)c1ccccc1Cl
Chlamydia trachomatis
  MIC: 50 µM (≈ 17.7 µg/mL)
[1]
  inhibition: 58%
[2]
  inhibition: 10%
Escherichia coli [3]
  Activity: inactive
[4]
  viability at 28 h, 50 µM: 60%
[5]
  inhibition: 13%
Escherichia coli [6]
  Activity: inactive
[7]
  inhibition: 38%
[8]
  inhibition: 11%
[9]
  inhibition: 10%
[10]
  viability at 28 h, 25 µM: 77%
[11]
  inhibition: 61%
[12]
  Activity: inactive
[13]
  Activity: inactive
[14]
  inhibition: 10%

## O=C(N/N=C/c1cccc(F)c1O)c1ccc([N+](=O)[O-])cc1
Chlamydia trachomatis
  MIC: 50 µM (≈ 15.2 µg/mL)
[1]
  inhibition: 20%
[2]
  inhibition: 7%
Escherichia coli [3]
  Activity: inactive
[4]
  viability at 28 h, 50 µM: 72%
[5]
  inhibition: 4%
Escherichia coli [6]
  Activity: inactive
[7]
  inhibition: 28%
[8]
  inhibition: 19%
[9]
  inhibition: 2%
[10]
  viability at 28 h, 25 µM: 75%
[11]
  inhibition: 59%
[12]
  Activity: inactive
[13]
  Activity: inactive
[14]
  inhibition: 1%

## CC(C)(C)c1ccc(O)c(/C=N/NC(=O)Cc2ccccc2)c1
Chlamydia trachomatis
  MIC: inactive
[1]
  inhibition: 20%
[2]
  inhibition: 13%
Escherichia coli [3]
  Activity: inactive
[4]
  viability at 28 h, 50 µM: 79%
[5]
  inhibition: 4%
Escherichia coli [6]
  Activity: inactive
[7]
  inhibition: 26%
[8]
  inhibition: 10%
[9]
  inhibition: 9%
[10]
  viability at 28 h, 25 µM: 83%
[11]
  inhibition: 25%
[12]
  Activity: inactive
[13]
  Activity: inactive
[14]
  inhibition: 9%

## CCN(CC)c1ccc(/C=N/NC(=O)c2ccc(OC)c(OC)c2)c(O)c1
[1]
  inhibition: 66%
[2]
  inhibition: 14%
Escherichia coli [3]
  Activity: inactive
[5]
  inhibition: 29%
Escherichia coli [6]
  Activity: inactive
[7]
  inhibition: 66%
[8]
  inhibition: 44%
[9]
  inhibition: 14%
[15]
  inhibition: inactive
[11]
  inhibition: 56%
[12]
  Activity: inactive
[13]
  Activity: inactive

## O=C(N/N=C/c1ccc(Cl)cc1O)c1ccncc1
Chlamydia trachomatis
  MIC: inactive
[1]
  inhibition: 96%
[2]
  inhibition: -1%
Escherichia coli [3]
  Activity: inactive
[4]
  viability at 28 h, 50 µM: 67%
[5]
  inhibition: 4%
Escherichia coli [6]
  Activity: inactive
[7]
  inhibition: 84%
[8]
  inhibition: 27%
[9]
  inhibition: 3%
[10]
  viability at 28 h, 25 µM: 72%
[11]
  inhibition: 95%
[12]
  Activity: inactive
[13]
  Activity: inactive
[14]
  inhibition: 5%

## COc1ccc(Br)c(/C=N/NC(=O)c2ccncc2)c1O
[1]
  inhibition: 77%
[2]
  inhibition: 9%
Escherichia coli [3]
  Activity: inactive
[5]
  inhibition: 18%
Escherichia coli [6]
  Activity: inactive
[7]
  inhibition: 54%
[8]
  inhibition: 27%
[9]
  inhibition: 18%
[15]
  inhibition: inactive
[11]
  inhibition: 35%
[12]
  Activity: inactive
[13]
  Activity: inactive

## COc1cccc(C(=O)N/N=C/c2cc(Br)ccc2O)c1
Chlamydia trachomatis
  MIC: 25 µM (≈ 8.73 µg/mL)
[1]
  inhibition: 71%
[2]
  inhibition: 15%
Escherichia coli [3]
  Activity: inactive
[4]
  viability at 28 h, 50 µM: 65%
[5]
  inhibition: 15%
Escherichia coli [6]
  Activity: inactive
[7]
  inhibition: 44%
[8]
  inhibition: 22%
[9]
  inhibition: 8%
[10]
  viability at 28 h, 25 µM: 73%
[11]
  inhibition: 77%
[12]
  Activity: inactive
[13]
  Activity: inactive
[14]
  inhibition: 6%

## O=C(N/N=C/c1cc(Br)ccc1O)c1ccncc1
[1]
  inhibition: 95%
[2]
  inhibition: 14%
Escherichia coli [3]
  Activity: inactive
[16]
  inhibition: Active
[5]
  inhibition: 24%
Escherichia coli [6]
  Activity: inactive
[7]
  inhibition: 87%
J774
  Activity: Non-toxic
[8]
  inhibition: 43%
[9]
  inhibition: 13%
[11]
  inhibition: 98%
[12]
  Activity: inactive
[13]
  Activity: inactive
[14]
  inhibition: -8%

## Cc1ccc(C(=O)N/N=C/c2cc(C(C)(C)C)ccc2O)cc1
Chlamydia trachomatis
  MIC: 50 µM (≈ 15.5 µg/mL)
[1]
  inhibition: 24%
[2]
  inhibition: 6%
Escherichia coli [3]
  Activity: inactive
[4]
  viability at 28 h, 50 µM: 79%
[5]
  inhibition: 18%
Escherichia coli [6]
  Activity: inactive
[7]
  inhibition: 17%
[8]
  inhibition: 20%
[9]
  inhibition: 14%
[10]
  viability at 28 h, 25 µM: 80%
[11]
  inhibition: 25%
[12]
  Activity: inactive
[13]
  Activity: inactive
[14]
  inhibition: 13%

## COc1cc(Br)cc(/C=N/NC(=O)Cc2ccccc2)c1O
Chlamydia trachomatis
  MIC: inactive
[1]
  inhibition: 57%
[2]
  inhibition: 18%
Escherichia coli [3]
  Activity: inactive
[4]
  viability at 28 h, 50 µM: 33%
[5]
  inhibition: 15%
Escherichia coli [6]
  Activity: inactive
[7]
  inhibition: 22%
[8]
  inhibition: 9%
[9]
  inhibition: 12%
[10]
  viability at 28 h, 25 µM: 58%
[11]
  inhibition: 65%
[12]
  Activity: inactive
[13]
  Activity: inactive
[14]
  inhibition: 10%

## NC(=O)C(=O)N/N=C/c1c(O)cc(O)cc1O
[1]
  inhibition: 63%
[2]
  inhibition: 5%
Escherichia coli [3]
  Activity: inactive
[5]
  inhibition: 17%
Escherichia coli [6]
  Activity: inactive
[7]
  inhibition: 51%
[8]
  inhibition: 26%
[9]
  inhibition: 17%
[15]
  inhibition: inactive
[11]
  inhibition: 64%
[12]
  Activity: inactive
[13]
  Activity: inactive
[14]
  inhibition: -1%

## O=C(Cc1ccccc1)N/N=C/c1cc(Br)ccc1O
Chlamydia trachomatis
  MIC: 50 µM (≈ 16.7 µg/mL)
[1]
  inhibition: 39%
[2]
  inhibition: 4%
Escherichia coli [3]
  Activity: inactive
[4]
  viability at 28 h, 50 µM: 74%
[5]
  inhibition: 7%
Escherichia coli [6]
  Activity: inactive
[7]
  inhibition: 26%
[8]
  inhibition: 15%
[9]
  inhibition: 10%
[10]
  viability at 28 h, 25 µM: 75%
[11]
  inhibition: 50%
[12]
  Activity: inactive
[13]
  Activity: inactive
[14]
  inhibition: 15%

## COc1cc(C(=O)N/N=C/c2ccc(O)c(O)c2O)cc(OC)c1OC
[1]
  inhibition: 58%
[2]
  inhibition: 11%
Escherichia coli [3]
  Activity: inactive
[5]
  inhibition: 19%
Escherichia coli [6]
  Activity: inactive
[7]
  inhibition: 50%
[8]
  inhibition: 31%
[9]
  inhibition: 14%
[15]
  inhibition: inactive
[11]
  inhibition: 62%
[12]
  Activity: inactive
[13]
  Activity: inactive
[14]
  inhibition: -10%
